Screening results: PubChem BioAssay, several laboratories
DDE Tn7 FP inh – DD(E)-Tn7 binding inhibition, primary FP screen; P02675; FP displacement of FITC-Tn7 peptide from fibrin DD(E); 0% = median of compound wells per plate; inhibition, % at 8.3 µM; 370,000 compounds, 0.13% hits;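 active = inhibition above the mean of compounds falling within the control limits plus 3 SD of them, cut at about 14% in these data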
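Measure: % inhibition scaled between sample-field median and high-control FP; Test system: human fibrin DD(E); Quantity: 2 µM final DD(E) protein; Doses: one dose, 8.3 µM nominal; Schedule: compound with protein 10 min, then 3 h after probe, room temperature; Detection: fluorescence polarization; Medium: Tris buffer with calcium and detergent, pH 7.8.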
NRP1-CendR mod – NRP-1/CendR interaction modulation. O14786. FAM-RPARPAR peptide binding to NRP-1, fluorescence polarization. inhibition, % at 25 µM. 360,000 compounds, 0.85% hits;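 active = inhibition or corrected inhibition above about 18%, plus a signal ratio from 0.5 to 1.5, limit read from the data, passing the limit was not always enough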
DDE Tn6 FP inh – DD(E)-Tn6 binding inhibition, primary FP screen | P02675 | Fibrin DD(E) TRITC-Tn6 fluorescence polarization displacement | inhibition, % at 8.3 µM | 370,000 compounds, 0.21% hits | AID 720509;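 active = inhibition above a per-campaign cutoff: mean of compounds within control limits plus 3 SD, cut at about 15% in these data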
KLK7 zymogen act – activates the human kallikrein-7 zymogen | P49862 | purified proKLK7, EDANS-DABCYL substrate fluorescence; 100% is mature enzyme control, 0% vehicle | 370,000 compounds, 0.9% hits | activation, % at 7 µM;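 active = activation above the mean of all tested compounds plus 3 SD, computed per campaign excluding outliers beyond control limits, cut at about 13% in these data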
Target sequence (P49862 whole entry, looked up): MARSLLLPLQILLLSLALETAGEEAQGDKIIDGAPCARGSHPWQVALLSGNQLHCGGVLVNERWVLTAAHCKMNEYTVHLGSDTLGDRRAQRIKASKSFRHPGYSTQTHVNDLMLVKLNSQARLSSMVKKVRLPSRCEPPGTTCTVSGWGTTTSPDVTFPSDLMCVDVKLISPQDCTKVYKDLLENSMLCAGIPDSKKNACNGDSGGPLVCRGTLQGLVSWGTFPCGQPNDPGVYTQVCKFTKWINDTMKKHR
PLCb3 inh – blocks human PLC-beta3 enzyme activity | inhibition, % at 12.2 µM | Q01970 | Purified PLC-beta3, fluorogenic substrate, fluorescence | 370,000 compounds, 0.18% hits; in the data active = inhibition above about 11%
PLC-gamma1 inh – blocks human PLC-gamma1 enzyme activity; P19174; purified PLC-gamma1, fluorogenic substrate, fluorescence; inhibition, % at 12.2 µM; 370,000 compounds, 0.84% hits; AID 720700; in the data active = inhibition above about 9.5%
proKLK7 act conf – confirmation of human kallikrein-7 zymogen activators; shares compounds with KLK7 zymogen act; purified proKLK7, EDANS-DABCYL substrate fluorescence; scaled: vehicle 0, mature enzyme 100; activation, % at 7 µM; 3,200 compounds, 68% hits;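 active = activation, as change over the incubation, above the mean of all tested compounds plus 3 SD, cut at about 13% in these data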
EDANS interfere – optically interferes with EDANS-DABCYL signal, flagging KLK7 hits; AID 686952; EDANS-DABCYL substrate fluorescence interference, no enzyme, 4 h; solvent 0%, active enzyme control 100%; shares compounds with KLK7 zymogen act; 3,200 compounds, 80% hits; activation, % at 7 µM;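 active = activation above the all-compound mean plus 3 SD, ignoring values outside control-based bounds, cut at about 4.8% in these data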;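 note: value is the 4 h activation minus the activation read at time zero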
K7 EDANS ctr – counter-screen for kallikrein-7 activators: EDANS-DABCYL interference, dose response. 250 compounds, 20% hits. EC50, µM. EDANS-DABCYL peptide fluorescence interference, no enzyme. shares compounds with KLK7 zymogen act;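 active = compounds that raise the fluorescence signal in this interference counterscreen, with EC50 at or below 10 µM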;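 note: intact quenched peptide substrate alone read at 355 nm excitation and 520 nm emission; signal is fluorescence gain from T0 to T4 after four hours at room temperature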
Large screens that a line does not name were inactive (follow-up assays come after a bar, where shown). Hits are enriched below; roughly 3% of the tested compounds scored in any of these assays.

Nc1nc(N)c2c(ccc3nccc32)[nH]1	KLK7 zymogen act 195.4 | proKLK7 act conf 76.3 | EDANS interfere 80.7
Nc1c(C(=O)OCC(=O)Nc2ccc(Cl)cc2[N+](=O)[O-])[nH]c(=O)[nH]c1=O	KLK7 zymogen act 13.5 | proKLK7 act conf 136.3 | EDANS interfere 137.4
COc1ccc2[nH]cc(C(C)c3ccccc3O)c2c1 (stereo unspecified)	none (no result: NRP1-CendR mod)
CCS(=O)(=O)Nc1ccc2c(c1)C(=O)N(C)[C@@H]1CC[C@H](CC(=O)NCCCN3CCOCC3)O[C@H]1CO2	none (no result: NRP1-CendR mod)
Nn1c(SCc2ccc([N+](=O)[O-])cc2)nnc1-c1n[nH]c2c1CCC2	none (no result: NRP1-CendR mod)
CCOC(=O)c1cc2c(=O)n3cccc(C)c3nc2n(CC(C)C)c1=NC(=O)c1ccco1	KLK7 zymogen act 74.1 | proKLK7 act conf inactive | EDANS interfere 5.7
Cc1noc(C)c1C(=O)Nc1ccc(N(C)C)cc1	none
COc1cc2c(C(=O)N3CCN(C)CC3)c(C)oc2cc1Br	none
COc1cc2c(cc1OC)C(C)N(C(=O)Cc1ccc(C(F)(F)F)cc1)CC2 (stereo unspecified)	none
O=C1Nc2ccccc2/C1=C/c1cnc(-c2ccccc2)[nH]1	KLK7 zymogen act 20 | proKLK7 act conf 40 | EDANS interfere 54
O=C1/C(=C\c2ccco2)NC(=S)N1c1ccccc1	none
Cc1c(O)ccc2c(CN3CCOCC3)cc(=O)oc12	KLK7 zymogen act 41.2 | proKLK7 act conf 65.1 | EDANS interfere 67.2
CCN(CC)Cc1c(O)c(Cl)cc2c(C)cc(=O)oc12	KLK7 zymogen act 53.1 | proKLK7 act conf 72.9 | EDANS interfere 66.3
C[C@H](O)[C@@H]1CN2CCc3c([nH]c4cccc(-c5ccc6c(c5)OCO6)c34)[C@@H]2C[C@@H]1N(C)C(=O)c1ccco1	none (no result: NRP1-CendR mod)
CCCCN(C)Cc1c(O)ccc2c(-c3ccccc3)cc(=O)oc12	KLK7 zymogen act 17 | proKLK7 act conf 17 | EDANS interfere 23
C[C@H]1[C@@H](OC(=O)Nc2ccccc2Cl)CC[C@@]23CCCN2C(=O)CCC[C@@H]13	none (no result: NRP1-CendR mod, KLK7 zymogen act)
C#CCn1c(=NC(=O)c2sc3ccccc3c2Cl)sc2cc(S(N)(=O)=O)ccc21	KLK7 zymogen act 30 | proKLK7 act conf inactive | EDANS interfere inactive
COc1ccccc1N(C)S(=O)(=O)c1ccc(C(=O)Nc2ccc(C(N)=O)cc2)cc1	KLK7 zymogen act 24.4 | proKLK7 act conf 22.4 | EDANS interfere inactive | K7 EDANS ctr inactive
CCCCN1CCS(=O)(=O)N(Cc2ccc(Cl)cc2)C(C(=O)OC)C1 (stereo unspecified)	none (no result: NRP1-CendR mod)
CC(=O)c1cc(-c2ccc3c(c2)OCO3)c(=O)n2c1CCC2	none (no result: NRP1-CendR mod)
Cc1cccn2c(=O)c3cc(C(=O)NCC4CCCO4)c(=N)n(CC4CCCO4)c3nc12 (stereo unspecified)	KLK7 zymogen act 145 | proKLK7 act conf 33 | EDANS interfere 42
O=C(NCc1ccccc1Cl)C1CCC(CNS(=O)(=O)c2cccc3cccnc23)CC1 (stereo unspecified)	none (no result: NRP1-CendR mod)
COC(=O)C1CN(Cc2ccc(Cl)cc2)CCS(=O)(=O)N1Cc1cn(Cc2ccc(Cl)cc2)nn1 (stereo unspecified)	none (no result: NRP1-CendR mod)
CCC1(c2ccc(F)cc2)NC(=O)N(CC(=O)Nc2cccc(S(=O)(=O)N3CCCC3)c2)C1=O (stereo unspecified)	none
CCN(CC)CCNS(=O)(=O)c1ccc2c3c(cccc13)C(=O)N2	KLK7 zymogen act 100 | proKLK7 act conf 58 | EDANS interfere 70
C[C@@H]1ON(C)[C@H]2C[C@H]3c4[nH]c5c(-c6ccccc6F)cccc5c4CCN3C[C@@H]12	none (no result: NRP1-CendR mod)
Cc1cccc(Nc2nc(N)nc(N)c2N=O)c1	none
CCOC(=O)[C@H]1[C@H]2COc3ccccc3[C@@H]2N2C(=O)c3ccc(Cl)cc3NC(=O)[C@@]12C	none
N=C1c2c(cc(=O)n3c2[nH]c2ccccc23)CN1CCN1CCOCC1	KLK7 zymogen act 14.9 | proKLK7 act conf inactive | EDANS interfere inactive
CCOC(=O)CC(=O)CSc1nc(-c2cccnc2)ccc1C#N	KLK7 zymogen act 83.8 | proKLK7 act conf 286.4 | EDANS interfere 286.2
COc1ccc(CNC(=S)NNC(=O)c2cc3ccccc3o2)cc1	KLK7 zymogen act 17 | proKLK7 act conf 21 | EDANS interfere 21
CN1CCN(Cc2c(O)ccc3c(-c4ccccc4)cc(=O)oc23)CC1	KLK7 zymogen act 17 | proKLK7 act conf inactive | EDANS interfere inactive
O=C(O)CN1C(=O)c2cccc3c(Br)ccc1c23	none
COP(=O)(O)C(COCCC(CC(C)C)NC(=O)OCc1ccccc1[N+](=O)[O-])NC(=O)OCc1ccccc1 (stereo unspecified)	none (no result: NRP1-CendR mod, KLK7 zymogen act)
COC(=O)c1ccc(C2C(C#N)=C(C)NC3=C2C(=O)CC(C)(C)C3)cc1 (stereo unspecified)	KLK7 zymogen act 36 | proKLK7 act conf 43 | EDANS interfere 30 | K7 EDANS ctr inactive
Cc1c(NC(=O)C2CCCN(S(=O)(=O)c3c(C(C)C)cc(C(C)C)cc3C(C)C)C2)c(=O)n(-c2ccccc2)n1C (stereo unspecified)	none (no result: NRP1-CendR mod)
CC(C)OCCCn1c(=NC(=O)c2cccs2)c(C#N)cc2c(=O)n3ccccc3nc21	KLK7 zymogen act 54 | proKLK7 act conf 68 | EDANS interfere 63
COC(=O)[C@]12C[C@H](CC(=O)N3CCCC3)C(=O)N(Cc3ccc(Cl)cc3Cl)C1=C[C@H](C(C)C)O[C@@H]2C1CC1	none (no result: NRP1-CendR mod)
CC(=O)NC(C)C(=O)N1CCCC1C(=O)N1CCCC1C(=O)NC(C)C(=O)NC1C(=O)NC(CC(C)C)C(=O)NC2CCCCNC(=O)CCC(C(=O)NC(Cc3ccc(O)cc3)C(=O)O)NC(=O)C3CCC(=O)OCC(NC(=O)C4CCCN4C(=O)C(Cc4c[nH]c5ccccc45)NC2=O)C(=O)NC(CC(=O)OC1C)C(=O)NC(Cc1c[nH]c2ccccc12)C(=O)N3 (stereo unspecified)	none (no result: NRP1-CendR mod)
Cn1c(C(=O)N2CCOCC2)cc2c(=O)n3ccccc3nc21	KLK7 zymogen act 61.5 | proKLK7 act conf 72.8 | EDANS interfere 83.9
Cn1c(C(=O)N2CCc3ccccc3C2)cc2c(=O)n3ccccc3nc21	KLK7 zymogen act 15.8 | proKLK7 act conf inactive | EDANS interfere inactive
CCN(CC)Cc1c(O)c(Cl)cc2c(C)c(C)c(=O)oc12	KLK7 zymogen act 57.9 | proKLK7 act conf 66.0 | EDANS interfere 82.9
COc1cc2c(cc1OC)CN(Cc1cc(=O)oc3cc(C)c(C)cc13)CC2	none
C=CCn1c(SCC(=O)Nc2ccc(CCCC)cc2)nnc1-c1ccc(Cl)cc1	none (no result: NRP1-CendR mod)
COc1cc2c(cc1OC)CN(CCC(C)c1ccc(Cl)cc1)CC2 (stereo unspecified)	KLK7 zymogen act 21 | proKLK7 act conf 148 | EDANS interfere 145
Cc1ccc(NC(=O)[C@@H](CC(C)C)NC(=O)[C@@H]2Cc3ccccc3CN2)cc1	none
